ChEMBL document CHEMBL2086383, “Antitumor agents. 293. Nontoxic dimethyl-4,4'-dimethoxy-5,6,5',6'-dimethylenedioxybiphenyl-2,2'-dicarboxylate (DDB) analogues chemosensitize multidrug-resistant cancer cells to clinical anticancer drugs” (J Med Chem, 2012)
pEC50, pIC50: −log10 of the molar value. The source made the active and inactive calls. The calls are words filed in the database; no cut-off is given here.

Columns and labels:
Type in all cases: cell-based
KBVIN [1] = experiment: Inhibition of P-gp-mediated multidrug-resistance in human KBVIN cells assessed as doxorubicin-induced cytotoxicity at 10 uM after 72 hrs by SRB assay
How it was run: (§1)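 KBvin cells were exposed to graded concentrations of anticancer drug (doxorubicin, paclitaxel or vincristine), alone or with 10 μM test compound, for 72 h. Growth was read by SRB assay. IC50 was found by log-linear interpolation. Reversal fold = IC50 (drug alone) / IC50 (drug + compound). Verapamil was the positive control. Each experiment was run at least three times.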

KBVIN [2] = experiment: (§2) Inhibition of P-gp-mediated multidrug-resistance in human KBVIN cells assessed as paclitaxel-induced cytotoxicity after 72 hrs by SRB assay
How it was run: (§3)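 KBvin cells were cultured with 100 nM paclitaxel plus a range of compound concentrations. Growth was read by SRB, and the EC50 of reversal was derived. Verapamil was the comparator.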

[3] = as §2; how it was run: as §3
KBVIN [4] = experiment: Inhibition of P-gp-mediated multidrug-resistance in human KBVIN cells assessed as fold decrease in paclitaxel IC50 for cytotoxic activity at 10 uM after 72 hrs by SRB assay relative to control; how it was run: as §1
KBVIN [5] = experiment: Inhibition of P-gp-mediated multidrug-resistance in human KBVIN cells assessed as fold decrease in doxorubicin IC50 for cytotoxic activity at 10 uM after 72 hrs by SRB assay relative to control; how it was run: as §1
NIH3T3 [6] = experiment: Inhibition of human P-gp-mediated multidrug-resistance in mouse NIH3T3 MDR cells assessed as potentiation of in vincristine-induced cytotoxic activity at 10 uM after 72 hrs by SRB assay; conditions: Mus musculus cells expressing human P-gp
KB = experiment: Antiproliferative activity against human KB cells after 72 hrs by SRB assay; conditions: for pIC50: Homo sapiens, KB; for Activity: human, kb
How it was run: (§4)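 SRB assay. Cells at 3–5 × 10^3/well were exposed to a range of sample concentrations for 72 h. They were fixed in 50% TCA for 30 min, stained with 0.04% SRB for 30 min, and the dye was dissolved in 10 mM Tris base. Absorbance read at 515 nm. Medium was RPMI 1640 with 10% FBS at 37 °C, 5% CO2. KBvin cells were kept in 100 nM vincristine.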

[7] = target: T1, ATP-dependent translocase ABCB1 (Homo sapiens, UniProt P08183); experiment: Inhibition of P-gp over expressed in human multidrug-resistant KBVIN cells after 10 mins by calcein AM accumulation assay
T1 sequence (P08183 whole entry): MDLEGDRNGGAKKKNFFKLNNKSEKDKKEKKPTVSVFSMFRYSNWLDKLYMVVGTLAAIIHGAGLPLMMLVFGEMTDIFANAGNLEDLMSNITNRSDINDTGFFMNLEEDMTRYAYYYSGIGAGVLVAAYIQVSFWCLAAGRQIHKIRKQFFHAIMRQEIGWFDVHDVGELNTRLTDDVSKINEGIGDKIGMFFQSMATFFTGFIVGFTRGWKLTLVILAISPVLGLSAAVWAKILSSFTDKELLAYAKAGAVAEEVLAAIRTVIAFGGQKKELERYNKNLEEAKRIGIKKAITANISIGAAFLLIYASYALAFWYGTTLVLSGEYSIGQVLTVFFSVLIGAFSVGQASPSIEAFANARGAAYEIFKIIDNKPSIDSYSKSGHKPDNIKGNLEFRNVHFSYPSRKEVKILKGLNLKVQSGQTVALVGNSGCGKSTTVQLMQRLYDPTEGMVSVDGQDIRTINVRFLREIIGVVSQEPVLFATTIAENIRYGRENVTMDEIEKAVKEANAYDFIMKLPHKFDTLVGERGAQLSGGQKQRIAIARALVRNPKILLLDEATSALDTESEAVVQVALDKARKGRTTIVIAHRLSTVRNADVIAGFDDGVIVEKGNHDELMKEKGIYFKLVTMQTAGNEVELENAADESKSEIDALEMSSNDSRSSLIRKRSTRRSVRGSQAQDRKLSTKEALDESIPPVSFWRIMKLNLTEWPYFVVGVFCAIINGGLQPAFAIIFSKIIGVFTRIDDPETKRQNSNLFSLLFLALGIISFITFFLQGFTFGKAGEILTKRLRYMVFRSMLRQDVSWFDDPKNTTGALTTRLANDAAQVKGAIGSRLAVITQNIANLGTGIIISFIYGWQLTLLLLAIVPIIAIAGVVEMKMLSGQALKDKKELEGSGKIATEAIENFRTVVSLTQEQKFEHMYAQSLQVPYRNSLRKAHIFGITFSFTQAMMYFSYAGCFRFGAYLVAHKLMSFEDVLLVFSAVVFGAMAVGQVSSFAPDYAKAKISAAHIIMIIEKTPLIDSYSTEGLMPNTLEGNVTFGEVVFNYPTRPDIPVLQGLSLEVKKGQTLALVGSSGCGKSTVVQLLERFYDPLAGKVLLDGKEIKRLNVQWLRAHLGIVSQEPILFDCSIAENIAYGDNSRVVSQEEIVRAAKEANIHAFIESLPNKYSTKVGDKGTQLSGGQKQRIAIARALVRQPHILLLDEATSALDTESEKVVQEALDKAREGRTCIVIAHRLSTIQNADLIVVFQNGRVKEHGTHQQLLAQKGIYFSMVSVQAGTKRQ
How it was run: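 KBvin cells at 5 × 10^3/well were pretreated with samples for 1 h, then given calcein-AM (1 μM final) for 10 min. Cells were washed with ice-cold PBS and lysed in 1% SDS/PBS. Calcein fluorescence read at Ex 494/Em 517 nm. Verapamil or CsA served as positive control.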

[8] = Antiproliferative activity against human multidrug-resistant KBVIN cells after 72 hrs by SRB assay; conditions: for pIC50: Homo sapiens, KBVIN; for Activity: human, kbvin; how it was run: as §4
DU-145 = experiment: Antiproliferative activity against human DU145 cells after 72 hrs by SRB assay; conditions: for pIC50: Homo sapiens, DU-145, 72 h; for Activity: human, du-145, 72 h; how it was run: as §4
A549 = experiment: Antiproliferative activity against human A549 cells after 72 hrs by SRB assay; conditions: for pIC50: Homo sapiens, A549, 72 h; for Activity: human, a549, 72 h; how it was run: as §4
KBVIN [9] = experiment: Inhibition of P-gp-mediated multidrug-resistance in human KBVIN cells assessed as fold decrease in vincristine IC50 for cytotoxic activity at 10 uM after 72 hrs by SRB assay relative to control; how it was run: as §1
KBVIN [10] = experiment: Inhibition of P-gp-mediated multidrug-resistance in human KBVIN cells assessed as vincristine-induced cytotoxicity at 10 uM after 72 hrs by SRB assay; how it was run: as §1
NIH3T3 [11] = experiment: Inhibition of human P-gp-mediated multidrug-resistance in mouse NIH3T3 MDR cells assessed as potentiation of in paclitaxel-induced cytotoxic activity at 10 uM after 72 hrs by SRB assay; conditions: human P-gp expressed in mouse cells
KBVIN [12] = experiment: Inhibition of P-gp-mediated multidrug-resistance in human KBVIN cells assessed as paclitaxel-induced cytotoxicity at 10 uM after 72 hrs by SRB assay; how it was run: as §1
[13] = target: T1, ATP-dependent translocase ABCB1; experiment: Inhibition of P-gp over expressed in human multidrug-resistant KBVIN cells assessed as intracellular accumulation of doxorubicin at 10uM after 3 hrs by fluorescence microplate reader analysis relative to control
How it was run: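 KBvin cells at 5 × 10^3/well were pretreated with compound for 1 h, then given doxorubicin (10 μM final) for 3 h. Cells were washed with ice-cold PBS and lysed in 1% SDS/PBS. Verapamil or CsA served as positive control.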

KBVIN [14] = experiment: Inhibition of P-gp-mediated multidrug-resistance in human KBVIN cells assessed as […] of paclitaxel-induced cell survival rate at 10 uM after 72 hrs by SRB assay

Compound	pIC50 (KB)	pIC50 [8]	pIC50 (DU-145)	pIC50 (A549)	inhibition (KBVIN [14])	also measured
COc1cc(COC(=O)C(C)(C)C)c(-c2c(COC(=O)C(C)(C)C)cc(OC)c3c2OCO3)c2c1OCO2	< 4.00	< 4.00	< 4.00	< 4.00	–	Activity (KBVIN [1]): Active; inhibition (KBVIN [2]): Dose-dependent effect; pEC50 [3]: 5.55; fold change (FC) (KBVIN [4]): 37; fold change (FC) (KBVIN [5]): 46; inhibition (NIH3T3 [6]): Active; inhibition (INH) [7]: Dose-dependent effect; fold change (FC) (KBVIN [9]): 349; Activity (KBVIN [10]): Active; inhibition (NIH3T3 [11]): Active; Activity (KBVIN [12]): Active; fold change (FC) [13]: 1.2
COc1c2c(c3c(c1Br)c(=O)oc(=O)c1c(Br)c(OC)c4c(c13)OCO4)OCO2	< 4.00	< 4.00	< 4.00	< 4.00	inactive	–
COc1cc(COC(=O)c2ccc3c(c2)OCO3)c(-c2c(COC(=O)c3ccc4c(c3)OCO4)cc(OC)c3c2OCO3)c2c1OCO2	< 4.00	< 4.00	< 4.00	< 4.00	inactive	–
COc1cc(CO)c(-c2c(CO)cc(OC)c3c2OCO3)c2c1OCO2	< 4.00	< 4.00	< 4.00	< 4.00	inactive	–
CCCCCCCCCCCC(=O)OCc1cc(OC)c2c(c1-c1c(COC(=O)CCCCCCCCCCC)cc(OC)c3c1OCO3)OCO2	< 4.00	< 4.00	< 4.00	< 4.00	inactive	–
CCCC(=O)OCc1c(Br)c(OC)c2c(c1-c1c(COC(=O)CCC)c(Br)c(OC)c3c1OCO3)OCO2	–	–	–	–	inactive	Activity (KB): Toxic; Activity [8]: Toxic; Activity (DU-145): Toxic; Activity (A549): Toxic
COc1cc(COC(=O)c2ccc(C(F)(F)F)nc2)c(-c2c(COC(=O)c3ccc(C(F)(F)F)nc3)cc(OC)c3c2OCO3)c2c1OCO2	< 4.00	< 4.00	< 4.00	< 4.00	inactive	–
COc1cc(COC(C)=O)c(-c2c(COC(C)=O)cc(OC)c3c2OCO3)c2c1OCO2	< 4.00	< 4.00	< 4.00	< 4.00	inactive	–
COc1c(Br)c(CO)c(-c2c(CO)c(Br)c(OC)c3c2OCO3)c2c1OCO2	< 4.00	< 4.00	< 4.00	< 4.00	inactive	–
COC(=O)c1c(Br)c(OC)c2c(c1-c1c3c(c(OC)c(Br)c1C(=O)OC)OCO3)OCO2	< 4.00	< 4.00	< 4.00	< 4.00	inactive	–
COC(=O)c1c(I)c(OC)c2c(c1-c1c3c(c(OC)c(I)c1C(=O)OC)OCO3)OCO2	< 4.00	< 4.00	< 4.00	< 4.00	inactive	–
COc1cc(COC(=O)c2ccc(C#N)cc2)c(-c2c(COC(=O)c3ccc(C#N)cc3)cc(OC)c3c2OCO3)c2c1OCO2	< 4.00	< 4.00	< 4.00	< 4.00	inactive	–
COc1cc(COC(=O)c2ccc3ccccc3n2)c(-c2c(COC(=O)c3ccc4ccccc4n3)cc(OC)c3c2OCO3)c2c1OCO2	–	–	–	–	Active	Activity (KB): Toxic; Activity [8]: Toxic; Activity (DU-145): Toxic; Activity (A549): Toxic
COc1cc(COC(=O)c2ccc([N+](=O)[O-])cc2)c(-c2c(COC(=O)c3ccc([N+](=O)[O-])cc3)cc(OC)c3c2OCO3)c2c1OCO2	< 4.00	< 4.00	< 4.00	< 4.00	inactive	–
COc1cc(COC(=O)CCC(=O)O)c(-c2c(COC(=O)CCC(=O)O)cc(OC)c3c2OCO3)c2c1OCO2	< 4.00	< 4.00	< 4.00	< 4.00	inactive	–
COc1cc(COC(=O)c2ccc(C)cc2)c(-c2c(COC(=O)c3ccc(C)cc3)cc(OC)c3c2OCO3)c2c1OCO2	< 4.00	< 4.00	< 4.00	< 4.00	–	fold change (FC) (KBVIN [4]): 27; fold change (FC) (KBVIN [5]): 11; inhibition (NIH3T3 [6]): Active; fold change (FC) (KBVIN [9]): 51; inhibition (NIH3T3 [11]): Active; fold change (FC) [13]: 1.2
COc1cc(C(=O)OCc2cc(OC)c3c(c2-c2c(COC(=O)c4cc(OC)c(OC)c(OC)c4)cc(OC)c4c2OCO4)OCO3)cc(OC)c1OC	< 4.00	< 4.00	< 4.00	< 4.00	–	Activity (KBVIN [1]): Active; inhibition (KBVIN [2]): Dose-dependent effect; pEC50 [3]: 5.73; fold change (FC) (KBVIN [4]): 222; fold change (FC) (KBVIN [5]): 23; inhibition (NIH3T3 [6]): Active; inhibition (INH) [7]: Dose-dependent effect; fold change (FC) (KBVIN [9]): 566; Activity (KBVIN [10]): Active; inhibition (NIH3T3 [11]): Active; Activity (KBVIN [12]): Active; fold change (FC) [13]: 1.2
COc1c(Br)c(CO)c(-c2c3c(c(OC)c(Br)c2C(=O)O)OCO3)c2c1OCO2	< 4.00	< 4.00	< 4.00	< 4.00	inactive	–
COc1ccc(CCN(C)CCCC(C#N)(c2ccc(OC)c(OC)c2)C(C)C)cc1OC (centres undefined)	–	–	–	–	–	Activity (KBVIN [1]): Active; fold change (FC) (KBVIN [4]): 31; fold change (FC) (KBVIN [5]): 9; fold change (FC) (KBVIN [9]): 109; Activity (KBVIN [10]): Active; Activity (KBVIN [12]): Active; fold change (FC) [13]: 1.2
